ChEMBL document CHEMBL1136923, “Highly potent, orally available anti-inflammatory broad-spectrum chemokine inhibitors” (J Med Chem, 2009)
pEC50: −log10 of the molar value.

Legend:
[1] = biological target: C-C chemokine receptor type 5 (Homo sapiens) (UniProt P51681); experiment: Antagonist activity at CCR5 in human THP1 cells assessed as inhibition of CCL5-induced chemotaxis at 0.1 nM after 2 hrs by microtiter format trans-well migration assay; type: functional, cell-based; conditions: THP-1
Summary of the method: (§1)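 Microtiter trans-well migration assay in Gey's balanced salt solution with 1 mg/mL endotoxin-free BSA, no fetal calf serum. Migration ran 2 h at 37 °C. Compounds dissolved in DMSO and added to both top and bottom compartments, final DMSO 1%.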

[2] = biological target: C-C chemokine receptor type 5 (Homo sapiens) (UniProt P51681); experiment: Antagonist activity at CCR5 in human THP1 cells assessed as inhibition of CCL5-induced chemotaxis at 1000 nM after 2 hrs by microtiter format trans-well migration assay; type: functional, cell-based; conditions: THP-1; summary of the method: as §1
THP-1 [3] = experiment: Toxicity in human THP1 cells assessed as change in cell size at 1000 nM by forward scatter flow cytometry relative to control; type: cell-based; conditions: thp-1, 1 µM
[4] = biological target: T1, C5a anaphylatoxin chemotactic receptor 1 (Homo sapiens) (UniProt P21730); experiment: Antagonist activity at C5a receptor in human PMNC assessed as inhibition of C5a-induced chemotaxis at 0.01 nM after 2 hrs by microtiter format trans-well migration assay; type: functional; summary of the method: as §1
T1 sequence (whole entry): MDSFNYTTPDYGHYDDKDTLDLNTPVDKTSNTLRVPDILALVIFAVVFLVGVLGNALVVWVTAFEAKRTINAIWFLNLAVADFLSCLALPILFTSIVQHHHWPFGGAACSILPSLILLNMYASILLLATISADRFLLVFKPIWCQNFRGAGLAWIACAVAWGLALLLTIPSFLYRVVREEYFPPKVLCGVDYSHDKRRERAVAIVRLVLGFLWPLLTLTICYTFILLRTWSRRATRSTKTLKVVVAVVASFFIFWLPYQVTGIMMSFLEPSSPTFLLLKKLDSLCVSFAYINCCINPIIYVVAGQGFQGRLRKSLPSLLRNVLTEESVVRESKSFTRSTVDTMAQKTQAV

[5] = Half life in Sprague-Dawley rat at 3 mg/kg, po administered as single dose; type: ADME, organism-based; design: dose 3 mg/kg, route oral; conditions: in vivo
Summary of the method: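 Male Sprague-Dawley rats, three per compound, receive a single oral dose by gavage in 1% carboxymethylcellulose in 0.9% saline, with food and water ad libitum. Plasma is sampled from 5 to 480 min and drug is quantified by positive-mode LC/MS/MS after acetonitrile/formic acid extraction. The lower limit of quantitation is about 2 ng/mL. Exposure is AUC(0→t) by the linear/log trapezoidal rule, and F is oral fractional bioavailability.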

[6] = Antagonist activity at Interleukin-8 receptor in human PMNC assessed as inhibition of CXCL8-induced chemotaxis at 100 nM after 2 hrs by microtiter format trans-well migration assay; type: functional; summary of the method: as §1
[7] = biological target: T1, C5a anaphylatoxin chemotactic receptor 1 (Homo sapiens); experiment: Antagonist activity at C5a receptor in human PMNC assessed as inhibition of C5a-induced chemotaxis after 2 hrs by microtiter format trans-well migration assay; type: functional; summary of the method: as §1
[8] = biological target: C-X-C chemokine receptor type 4 (Homo sapiens) (UniProt P61073); experiment: Antagonist activity at CXCR4 in human THP1 cells assessed as inhibition of CXCL12-induced chemotaxis at 100 nM after 2 hrs by microtiter format trans-well migration assay; type: functional, cell-based; conditions: THP-1; summary of the method: as §1
C-X-C chemokine receptor type 4 (Homo sapiens), sequence (P61073 whole entry): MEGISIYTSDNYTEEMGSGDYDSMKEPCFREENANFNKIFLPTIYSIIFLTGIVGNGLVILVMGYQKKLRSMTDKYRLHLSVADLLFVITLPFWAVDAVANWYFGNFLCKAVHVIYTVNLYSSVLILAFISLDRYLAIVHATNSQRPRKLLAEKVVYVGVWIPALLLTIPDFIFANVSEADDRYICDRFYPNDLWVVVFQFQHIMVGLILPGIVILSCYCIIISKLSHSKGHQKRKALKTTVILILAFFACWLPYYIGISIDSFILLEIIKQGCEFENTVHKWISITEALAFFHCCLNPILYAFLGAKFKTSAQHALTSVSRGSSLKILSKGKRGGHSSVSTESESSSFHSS

Mus musculus [9] = experiment: Antiinflammatory activity in po dosed mouse assessed as inhibition of LPS-induced TNFalpha upregulation measured 2 hrs after LPS challenge relative to control; type: functional
Summary of the method: (§2)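 Murine sublethal LPS endotoxemia screen. LPS is injected intraperitoneally and serum TNF-α is measured 2 h later as the end point. Compound is given subcutaneously or orally in a vehicle of 0.6% DMSO plus 1% carboxymethylcellulose (final concentrations) in sterile water. Values are % relative to control.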

[10] = biological target: C-C chemokine receptor type 5 (Homo sapiens) (UniProt P51681); experiment: Antagonist activity at CCR5 in human THP1 cells assessed as inhibition of CCL5-induced chemotaxis at 100 nM after 2 hrs by microtiter format trans-well migration assay; type: functional, cell-based; conditions: THP-1; summary of the method: as §1
Mus musculus [11] = experiment: Antiinflammatory activity in mouse assessed as inhibition of LPS-induced TNFalpha upregulation at 830 pg, sc measured 2 hrs after LPS challenge; type: functional; summary of the method: as §2
Mus musculus [12] = experiment: Antiinflammatory activity in mouse assessed as inhibition of LPS-induced TNFalpha upregulation at 0.025 mg, po measured 2 hrs after LPS challenge; type: functional
Summary of the method: (§3)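 Murine sublethal endotoxemia: LPS given intraperitoneally, with serum TNF-α measured 2 h after the LPS injection as the end point. Compound was given subcutaneously or orally. Vehicle was 0.6% DMSO and 1% carboxymethylcellulose (final concentrations) in sterile water. Effect is reported as % relative to control.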

Mus musculus [13] = experiment: Antiinflammatory activity in mouse assessed as inhibition of LPS-induced TNFalpha upregulation at 0.075 mg, po measured 2 hrs after LPS challenge; type: functional; summary of the method: as §3
[14] = Antagonist activity at Interleukin-8 receptor in human PMNC assessed as inhibition of CXCL8-induced chemotaxis after 2 hrs by microtiter format trans-well migration assay; type: functional; conditions: read-out: ED50 (the source's name); summary of the method: as §1
[15] = biological target: T2, C-C chemokine receptor type 1 (Homo sapiens) (UniProt P32246); experiment: Antagonist activity at CCR1 in human THP1 cells assessed as inhibition of CCL3-induced chemotaxis at 100 nM after 2 hrs by microtiter format trans-well migration assay; type: functional, cell-based; conditions: THP-1; summary of the method: as §1
T2 sequence (whole entry): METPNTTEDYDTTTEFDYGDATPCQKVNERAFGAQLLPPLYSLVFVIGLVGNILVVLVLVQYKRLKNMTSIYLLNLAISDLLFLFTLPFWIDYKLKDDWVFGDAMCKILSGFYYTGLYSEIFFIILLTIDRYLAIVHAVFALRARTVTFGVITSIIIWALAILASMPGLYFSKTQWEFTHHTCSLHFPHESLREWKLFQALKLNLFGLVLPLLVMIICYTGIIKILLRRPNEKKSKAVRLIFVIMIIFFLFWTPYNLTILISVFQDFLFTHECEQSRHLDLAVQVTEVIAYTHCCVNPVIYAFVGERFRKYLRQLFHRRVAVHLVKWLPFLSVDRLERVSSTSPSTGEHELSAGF

[16] = biological target: T1, C5a anaphylatoxin chemotactic receptor 1 (Homo sapiens); experiment: Antagonist activity at C5a receptor in human PMNC assessed as inhibition of C5a-induced chemotaxis at 10 nM after 2 hrs by microtiter format trans-well migration assay; type: functional; summary of the method: as §1
THP-1 [17] = experiment: Endogenous chemoattractant activity at human THP1 cells assessed as cell migration at 0.1 nM after 2 hrs by microtiter format trans-well migration assay; type: functional
[18] = Antagonist activity at Interleukin-8 receptor in human PMNC assessed as inhibition of CXCL8-induced chemotaxis at 10 nM after 2 hrs by microtiter format trans-well migration assay; type: functional; summary of the method: as §1
Mus musculus [19] = experiment: Antiinflammatory activity in mouse assessed as inhibition of LPS-induced TNFalpha upregulation at 0.075 mg, sc measured 2 hrs after LPS challenge; type: functional; summary of the method: as §3
[20] = biological target: C-X-C chemokine receptor type 4 (Homo sapiens) (UniProt P61073); experiment: Antagonist activity at CXCR4 in human THP1 cells assessed as inhibition of CXCL12-induced chemotaxis at 1000 nM after 2 hrs by microtiter format trans-well migration assay; type: functional, cell-based; conditions: THP-1; summary of the method: as §1
Mus musculus [21] = experiment: Antiinflammatory activity in mouse assessed as inhibition of LPS-induced TNFalpha upregulation at 0.00075 mg, sc measured 2 hrs after LPS challenge; type: functional
Summary of the method: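 Murine sublethal endotoxemia: LPS given intraperitoneally, serum TNF-α measured 2 h after LPS injection. Compound vehicle 0.6% DMSO plus 1% carboxymethylcellulose (final concentrations) in sterile water.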

C-C chemokine receptor type 5 (Homo sapiens), sequence (P51681 whole entry, looked up): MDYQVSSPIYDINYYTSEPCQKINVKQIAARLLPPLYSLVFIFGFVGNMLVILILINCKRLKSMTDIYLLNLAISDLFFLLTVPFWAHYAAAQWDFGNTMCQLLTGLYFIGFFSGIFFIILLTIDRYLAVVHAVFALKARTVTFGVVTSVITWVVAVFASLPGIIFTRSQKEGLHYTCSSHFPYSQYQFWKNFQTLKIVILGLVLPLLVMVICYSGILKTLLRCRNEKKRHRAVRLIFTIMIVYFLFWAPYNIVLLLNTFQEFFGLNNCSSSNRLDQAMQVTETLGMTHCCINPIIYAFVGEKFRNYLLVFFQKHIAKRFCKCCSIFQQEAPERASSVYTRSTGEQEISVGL

CCCCCCCCCCC(C)(C)C(=O)N[C@H]1CCCCNC1=O
inhibition [1]: 16.5% | inhibition [2]: 100% | fold change (FC) (THP-1 [3]): 1.05 | inhibition [4]: 20% | half-life [5]: 1.7 h | inhibition at 0.1 µM [6]: 128% | ED50 [7]: > 1000 nM | inhibition [8]: 111% | inhibition (INH) (Mus musculus [9]): 70% | inhibition [10]: 92.5% | inhibition (INH) (Mus musculus [11]): 18% | inhibition (INH) (Mus musculus [12]): 44% | inhibition (INH) (Mus musculus [13]): 80% | pEC50 [14]: 9.52 | inhibition [15]: 95% | inhibition [16]: -3% | Activity (THP-1 [17]): 2556% | inhibition at 0.01 µM [18]: 121% | inhibition (INH) (Mus musculus [19]): 66% | inhibition [20]: 112% | inhibition (INH) (Mus musculus [21]): 57%
